Activity calls are given as the source filed them. No cut-off for these calls is given here.
What was measured:
[1] = target: T1, 2-amino-4-hydroxy-6-hydroxymethyldihydropteridine pyrophosphokinase (Escherichia coli (strain K12), UniProt P26281); assay: Binding affinity to biotinylated Escherichia coli HPPK expressed in Escherichia coli BL21 (DE3) in presence of 1 mM ATP by SPR assay
T1 sequence (P26281 whole entry): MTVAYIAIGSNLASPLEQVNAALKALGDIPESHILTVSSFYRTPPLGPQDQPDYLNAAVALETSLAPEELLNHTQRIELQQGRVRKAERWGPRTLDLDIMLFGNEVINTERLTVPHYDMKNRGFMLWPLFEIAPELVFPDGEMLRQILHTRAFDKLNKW
Summary of the method: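 N-terminal His6/TEV-cleavable construct expressed in E. coli BL21(DE3), Ni-NTA purified, His-tag cleaved, then size exclusion. Minimally biotinylated via NHS-activated biotin and captured on streptavidin chip (~4900 RU). Analytes in 3-fold serial dilutions, duplicate or more; sensorgrams solvent-corrected, double-referenced.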

[2] = target: T2, 2-amino-4-hydroxy-6-hydroxymethyldihydropteridin e pyrophosphokinase (Staphylococcus aureus, UniProt X5EH84); assay: Binding affinity to biotinylated Staphylococcus aureus HPPK in presence of 1 mM ATP by SPR assay
T2 sequence (X5EH84 whole entry): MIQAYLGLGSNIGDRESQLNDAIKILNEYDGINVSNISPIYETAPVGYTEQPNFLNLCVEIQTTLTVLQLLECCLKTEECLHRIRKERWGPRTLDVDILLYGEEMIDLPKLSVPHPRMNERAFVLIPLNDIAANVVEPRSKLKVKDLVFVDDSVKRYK
Summary of the method: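 Enzyme minimally biotinylated via maleimide-activated biotin, captured on streptavidin chip (~3800 RU). 3-fold serial dilutions, top concentration between 3 and 300 μM; 60 s contact at 30 μL·min−1, 60 s dissociation; duplicate or more; double-referenced, globally fitted where limited.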

[3] = target: T3, 2-amino-4-hydroxy-6-hydroxymethyldihydropteridin e pyrophosphokinase (Staphylococcus aureus) (UniProt X5EH84); assay: Binding affinity to AMPCPP-loaded and 15N/13C-labeled Staphylococcus aureus HPPK assessed a induction of chemical shift changes in 15N HSQC spectra by HNCA triple resonance 3D NMR spectroscopy
T3 sequence (whole entry): T2 sequence (X5EH84 whole entry)

[4] = target: T3, 2-amino-4-hydroxy-6-hydroxymethyldihydropteridin e pyrophosphokinase (Staphylococcus aureus); assay: Binding affinity to AMPCPP-loaded and 15N/13C-labeled Staphylococcus aureus HPPK assessed a induction of 1H-15N chemical shift perturbations by 2D 15N-FAST-HSQC NMR spectrscopy

| Structure (SMILES) | Kd [1] [µM] | Kd [2] [µM] | Activity [3] | Activity [4] |
| --- | --- | --- | --- | --- |
| Nc1nc2[nH]c(SCc3ccccc3[N+](=O)[O-])nc2c(=O)[nH]1 | 5.7 | 0.54 |  |  |
| Nc1nc2[nH]c(SCc3ccc(F)cc3F)nc2c(=O)[nH]1 | 1.4 | 0.26 |  |  |
| Cc1cc(CSc2nc3c(=O)[nH]c(N)nc3[nH]2)ccc1F | 10.1 | 3.6 |  |  |
| Nc1nc2[nH]c(SCc3cccc(Br)c3)nc2c(=O)[nH]1 | 7.1 | 3.1 |  |  |
| COCCSc1nc2c(=O)[nH]c(N)nc2[nH]1 | 52 | 2.76 |  |  |
| CNC(=O)CSc1nc2c(=O)[nH]c(N)nc2[nH]1 | 50 | 8.8 |  |  |
| Cc1cc(F)ccc1CSc1nc2c(=O)[nH]c(N)nc2[nH]1 | 16.3 | 1.97 |  |  |
| Nc1nc2[nH]c(SCc3ccccc3Cl)nc2c(=O)[nH]1 |  | 1.3 |  |  |
| N#Cc1ccc(CSc2nc3nc(N)[nH]c(=O)c3[nH]2)cc1 |  |  | Active | Active |
| CCN(C)C(=O)C(C)Sc1nc2c(=O)[nH]c(N)nc2[nH]1 (stereo not drawn) | 120 | 46 |  |  |
| Nc1nc2[nH]c(SCc3ccc(C(F)(F)F)cc3)nc2c(=O)[nH]1 |  | 1.93 |  |  |
| Nc1nc2[nH]c(SCC(O)C(F)(F)F)nc2c(=O)[nH]1 (stereo not drawn) | 97 | 3.6 |  |  |
| Cc1cccc(CSc2nc3c(=O)[nH]c(N)nc3[nH]2)c1 | 1.7 | 0.38 |  |  |
| Nc1nc2[nH]c(SCc3ccccc3F)nc2c(=O)[nH]1 |  |  |  | Active |
| Nc1nc2[nH]c(SCCC3OCCCO3)nc2c(=O)[nH]1 | 23.3 | 7.9 |  |  |
| N#Cc1cc(CSc2nc3c(=O)[nH]c(N)nc3[nH]2)ccc1F | 5.3 | 2.1 |  |  |
| Cc1cccc(CSc2nc3c(=O)[nH]c(N)nc3[nH]2)c1F | 10.7 | 2.8 |  |  |
| Nc1nc2[nH]c(SCCCO)nc2c(=O)[nH]1 | 68 | 4.6 |  |  |
| Nc1nc2[nH]c(SCCN3CCCC3=O)nc2c(=O)[nH]1 |  | 7.9 |  |  |
| Nc1nc2[nH]c(SCc3ccc(F)c(F)c3)nc2c(=O)[nH]1 | 2 | 0.29 |  |  |
| N#Cc1ccc(CSc2nc3c(=O)[nH]c(N)nc3[nH]2)c(F)c1 | 2.7 | 0.59 | Active | Active |
| COc1ccc(CSc2nc3c(=O)[nH]c(N)nc3[nH]2)cc1 | 2.2 | 0.52 |  |  |
| Nc1nc2[nH]c(SCc3cccc(F)c3)nc2c(=O)[nH]1 | 2.6 | 0.22 |  |  |
| Nc1nc2[nH]c(S)nc2c(=O)[nH]1 | 160 |  |  |  |
| CN(C)C(=O)CSc1nc2c(=O)[nH]c(N)nc2[nH]1 | 53 | 1.5 |  |  |
| CC(C)CNC(=O)CSc1nc2c(=O)[nH]c(N)nc2[nH]1 | 59.4 | 13 |  |  |
| Nc1nc2[nH]c(SCc3c(F)cccc3F)nc2c(=O)[nH]1 | 1.76 | 0.12 | Active | Active |

| Structure (SMILES) | Kd [1] [µM] | Kd [2] [µM] | Activity [3] | Activity [4] |
| --- | --- | --- | --- | --- |
| Nc1nc2[nH]c(SCc3ccc(F)cc3)nc2c(=O)[nH]1 | 3.9 | 0.3 |  |  |
| Nc1nc2[nH]c(SCc3ccc(OC(F)(F)F)cc3)nc2c(=O)[nH]1 | 5.2 | 2.1 |  |  |
| Nc1nc2[nH]c(SCc3ccccc3)nc2c(=O)[nH]1 |  |  | Active | Active |
| COc1ccc(CSc2nc3c(=O)[nH]c(N)nc3[nH]2)c(F)c1 | 0.95 | 0.3 |  |  |
| Nc1nc2[nH]c(SCC(=O)c3ccc(Br)cc3)nc2c(=O)[nH]1 | 0.7 | 0.57 |  |  |
| Nc1nc2[nH]c(SCCO)nc2c(=O)[nH]1 | 89.2 | 7.6 |  |  |
| Nc1nc2[nH]c(SCc3cccc(OC(F)(F)F)c3)nc2c(=O)[nH]1 | 5.7 | 1.61 |  |  |
| Nc1nc2[nH]c(SCc3cccc([N+](=O)[O-])c3)nc2c(=O)[nH]1 | 5.8 | 1.4 |  |  |
| Cc1cc(C)cc(CSc2nc3c(=O)[nH]c(N)nc3[nH]2)c1 | 6.9 | 2.3 |  |  |
| Nc1nc2[nH]c(SCc3cc(C(F)(F)F)cc(C(F)(F)F)c3)nc2c(=O)[nH]1 |  | 1.2 |  |  |
| Nc1nc2[nH]c(SCc3ccc(Br)cc3)nc2c(=O)[nH]1 | 2.13 | 0.95 |  |  |
| COc1ccc(C(=O)CSc2nc3nc(N)[nH]c(=O)c3[nH]2)cc1 |  |  |  | Active |
| Nc1nc2[nH]c(SCc3cccc(C(=O)O)c3)nc2c(=O)[nH]1 | 26 | 2.6 |  |  |
| N#Cc1cccc(CSc2nc3c(=O)[nH]c(N)nc3[nH]2)c1 | 3.5 | 0.77 |  |  |
| Cc1ccc(C)c(CSc2nc3c(=O)[nH]c(N)nc3[nH]2)c1 | 12.6 | 1.7 |  |  |
| Nc1nc(O)c2[nH]c(SCc3ccc(Cl)cc3)nc2n1 | 4.3 | 1.24 |  |  |
| COc1cccc(CSc2nc3c(=O)[nH]c(N)nc3[nH]2)c1 | 1.8 | 0.65 |  |  |
| Nc1nc2[nH]c(SCc3cccc(Cl)c3)nc2c(=O)[nH]1 | 1.7 | 0.57 |  |  |
| N#Cc1ccccc1CSc1nc2c(=O)[nH]c(N)nc2[nH]1 | 23 | 0.51 |  |  |
| Cc1ccccc1CSc1nc2c(=O)[nH]c(N)nc2[nH]1 | 2.5 | 0.47 |  |  |
| CCN(CC)C(=O)CSc1nc2c(=O)[nH]c(N)nc2[nH]1 | 74.2 | 11 |  |  |
| Cc1ccc(F)c(CSc2nc3c(=O)[nH]c(N)nc3[nH]2)c1 | 0.965 | 0.21 |  |  |
| Nc1nc2[nH]c(SCc3ccccc3Br)nc2c(=O)[nH]1 | 8.5 | 1.5 |  |  |
| Nc1nc2[nH]c(SCC(O)CO)nc2c(=O)[nH]1 (stereo not drawn) | 82 | 13.4 |  |  |
| Cc1cccc(CSc2nc3c(=O)[nH]c(N)nc3[nH]2)c1C | 6.1 | 0.841 |  |  |
| N#Cc1cc(F)ccc1CSc1nc2c(=O)[nH]c(N)nc2[nH]1 | 38 | 1.2 |  |  |

Source: ChEMBL document CHEMBL3817742, “Structural Basis for the Selective Binding of Inhibitors to 6-Hydroxymethyl-7,8-dihydropterin Pyrophosphokinase from Staphylococcus aureus and Escherichia coli” (J Med Chem, 2016)
